# Key:
# Trypsin = Trypsin (Homo sapiens, UniProt P07477+P07478+P35030); assay: Binding affinity to trypsin; assay type: protein assay
# Coagulation factor X [1] = molecular target: T1, Coagulation factor X (Homo sapiens, UniProt P00742); assay: Activated partial thromboplastin time; assay type: functional
# Summary of the method: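 Human citrated plasma spiked with at least six inhibitor concentrations; intrinsic-pathway clotting started with Actin FS (ellagic acid in soy phosphatides). Clotting time read by turbidity. Concentration doubling control clotting time (EC50) obtained by fitting data to exponential regression.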
# Coagulation factor X [2] = molecular target: T1, Coagulation factor X; assay: Binding affinity to FXa
# Homo sapiens = species: Homo sapiens; assay: Ratio of activated partial thromboplastin time against prothrombin time (aPTT/PT); assay type: functional
# [3] = molecular target: Coagulation factor VII/tissue factor (Homo sapiens) (UniProt P08709+P13726); settings: Plasma
# [4] = molecular target: Coagulation factor VII/tissue factor (Homo sapiens, UniProt P08709); assay: Binding affinity to FVIIa/TF; assay type: protein-complex assay
# Prothrombin = Prothrombin (Homo sapiens, UniProt P00734); assay: Binding affinity to thrombin
# [5] = Oral bioavailability in rat at 10.3 mg/kg; assay type: ADME, organism-based; settings: in vivo
# [6] = Half life in rat administered with 10.3 mg/kg, po; assay type: ADME, organism-based; parameters: dose 10.3 mg/kg, route oral; settings: in vivo
# [7] = Oral bioavailability in rat at 10 mg/kg; assay type: ADME, organism-based; settings: in vivo
# Summary of the method: (§1)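 Rat pharmacokinetics with intravenous and oral dosing at the stated doses (mg/kg). Half-lives determined for iv and po routes; clearance (ml/min/kg), steady-state volume of distribution (l/kg) and oral bioavailability (%) derived.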
# [8] = Half life in rat administered with 10 mg/kg, iv; assay type: ADME, organism-based; parameters: dose 10 mg/kg, route intravenous; settings: in vivo; summary of the method: as §1
# [9] = Half life in rat administered with 10 mg/kg, po; assay type: ADME, organism-based; parameters: dose 10 mg/kg, route oral; settings: in vivo; summary of the method: as §1
# [10] = Oral bioavailability in rat at 6.1 mg/kg; assay type: ADME, organism-based; settings: in vivo; summary of the method: as §1
# [11] = Half life in rat administered with 6.1 mg/kg, iv; assay type: ADME, organism-based; parameters: dose 6.1 mg/kg, route intravenous; settings: in vivo; summary of the method: as §1
# [12] = Clearance in rat at 6.1 mg/kg; assay type: ADME, organism-based; parameters: dose 6.1 mg/kg; settings: in vivo; summary of the method: as §1
# [13] = Volume of distribution in rat at 6.1 mg/kg; assay type: ADME, organism-based; parameters: dose 6.1 mg/kg; settings: in vivo, read-out: Vdss; summary of the method: as §1
# [14] = Half life in rat administered with 3 mg/kg, iv; assay type: ADME, organism-based; parameters: dose 3 mg/kg, route intravenous; settings: in vivo; summary of the method: as §1
# [15] = Volume of distribution in rat at 3 mg/kg; assay type: ADME, organism-based; parameters: dose 3 mg/kg; settings: in vivo, read-out: Vdss; summary of the method: as §1
# [16] = Clearance in rat at 3 mg/kg; assay type: ADME, organism-based; parameters: dose 3 mg/kg; settings: in vivo; summary of the method: as §1
# Sequence of Coagulation factor VII/tissue factor (P08709 61-212 limits assumed): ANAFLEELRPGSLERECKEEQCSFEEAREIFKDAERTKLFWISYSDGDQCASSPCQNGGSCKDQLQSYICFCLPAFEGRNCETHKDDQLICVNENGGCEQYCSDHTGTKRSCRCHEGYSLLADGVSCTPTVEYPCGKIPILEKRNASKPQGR
# Sequence of Coagulation factor VII/tissue factor (P08709 213-466 limits assumed): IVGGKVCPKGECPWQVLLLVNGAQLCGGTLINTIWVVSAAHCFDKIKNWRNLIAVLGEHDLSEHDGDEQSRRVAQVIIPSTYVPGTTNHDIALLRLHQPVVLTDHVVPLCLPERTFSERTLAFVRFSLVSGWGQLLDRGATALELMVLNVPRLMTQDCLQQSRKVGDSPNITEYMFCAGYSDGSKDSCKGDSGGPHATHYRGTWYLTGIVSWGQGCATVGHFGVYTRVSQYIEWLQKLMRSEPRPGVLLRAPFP
# Sequence of Coagulation factor VII/tissue factor (P13726 33-295 partner limits assumed): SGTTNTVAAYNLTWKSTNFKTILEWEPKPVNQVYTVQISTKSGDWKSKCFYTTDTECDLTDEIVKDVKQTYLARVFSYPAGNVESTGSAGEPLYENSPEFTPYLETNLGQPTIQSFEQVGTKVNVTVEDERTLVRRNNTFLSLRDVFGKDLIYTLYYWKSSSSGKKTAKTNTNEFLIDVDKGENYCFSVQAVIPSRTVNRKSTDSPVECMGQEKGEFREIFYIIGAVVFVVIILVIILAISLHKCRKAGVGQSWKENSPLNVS
# T1 sequence (P00742 41-179 limits assumed): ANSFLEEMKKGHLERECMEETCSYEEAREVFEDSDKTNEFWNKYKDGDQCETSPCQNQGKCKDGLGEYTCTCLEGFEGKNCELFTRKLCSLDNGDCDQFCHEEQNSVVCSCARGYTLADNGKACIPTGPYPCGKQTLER
# T1 sequence (P00742 235-488 limits assumed): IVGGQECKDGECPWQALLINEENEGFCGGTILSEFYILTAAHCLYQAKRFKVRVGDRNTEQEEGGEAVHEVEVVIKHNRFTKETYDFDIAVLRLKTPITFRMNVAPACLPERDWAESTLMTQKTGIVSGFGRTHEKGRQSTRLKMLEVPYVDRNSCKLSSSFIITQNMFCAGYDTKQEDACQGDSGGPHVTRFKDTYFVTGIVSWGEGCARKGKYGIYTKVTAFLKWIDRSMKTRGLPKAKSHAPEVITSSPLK
Structure (SMILES),Ki (Trypsin),2aPTT (Coagulation factor X [1]),Ki (Coagulation factor X [2]),Ratio (Homo sapiens),2PT [3],Ki [4],Ki (Prothrombin),further results
CCOc1cc(O[C@H]2CC[C@H](O)CC2)cc(C(Nc2ccc(C(=N)N)cc2)C(=O)O)c1 (stereo partly specified),4000 nM,29.4 µM,12200 nM,5.4,5.4 µM,110 nM,5500 nM,–
CCOc1cc(OCC)cc(C(Nc2ccc(C(=N)NO)cc2)C(=O)O)c1 (stereo unspecified),–,–,–,–,–,–,–,bioavailability [5]: 30%; half-life [6]: 5 h
C=Cc1cc(OC2CCOCC2)cc(C(Nc2ccc(C(=N)N)cc2)C(=O)O)c1 (stereo unspecified),8700 nM,23.7 µM,13300 nM,4,5.9 µM,69 nM,2900 nM,–
CCOc1cc(O[C@@H]2CCOC2)cc(C(Nc2ccc(C(=N)N)cc2)C(=O)O)c1 (stereo partly specified),9900 nM,51.7 µM,9100 nM,–,–,–,11300 nM,–
CCOC(=O)C(Nc1ccc(C(=N)NO)cc1)c1cc(OCC)cc(O[C@H]2CCOC2)c1 (stereo partly specified),–,–,–,–,–,–,–,bioavailability [7]: 15%; half-life [8]: 0.9 h; half-life [9]: 4.1 h
CCOc1cc(O[C@H]2CCOC2)cc([C@@H](Nc2ccc(C(=N)N)cc2)C(=O)O)c1,4500 nM,10.3 µM,1500 nM,–,–,–,4600 nM,–
CCOc1cc(OC2CCN(S(C)(=O)=O)CC2)cc(C(Nc2ccc(C(=N)N)cc2)C(=O)O)c1 (stereo unspecified),3500 nM,26.9 µM,4400 nM,5.6,4.8 µM,180 nM,> 3500 nM,–
CCOc1cc(OCC)cc(C(Nc2ccc(C(=N)N)cc2)C(=O)O)c1 (stereo unspecified),16900 nM,–,5600 nM,–,–,–,> 35000 nM,bioavailability [10]: 2%; half-life [11]: 2.9 h; clearance [12]: 2.6 mL/min/kg; Vd [13]: 0.3 L/kg
CCOc1cc(OC2CCN(C)CC2)cc(C(Nc2ccc(C(=N)N)cc2)C(=O)O)c1 (stereo unspecified),8600 nM,22.3 µM,1600 nM,–,–,–,9900 nM,–
CCOc1cc(OC2CCOCC2)cc(C(Nc2ccc(C(=N)N)cc2)C(=O)O)c1 (stereo unspecified),7000 nM,19.8 µM,2900 nM,4.1,4.8 µM,140 nM,> 6600 nM,–
CCOC(=O)C(Nc1ccc(C(=N)NO)cc1)c1cc(OCC)cc(OCC)c1 (stereo unspecified),–,–,–,–,–,–,–,bioavailability [7]: 100%; half-life [8]: 3.5 h; half-life [9]: 4.8 h
CCOc1cc(-c2ccccc2)cc(C(Nc2ccc(C(=N)N)cc2)C(=O)O)c1 (stereo unspecified),> 68000 nM,69.9 µM,1400 nM,2,35.6 µM,130 nM,7300 nM,–
COc1cc(C(Nc2ccc(C(=N)N)cc2)C(=O)O)ccc1OCc1ccccc1 (stereo unspecified),310 nM,–,730 nM,–,11.9 µM,61 nM,74 nM,–
C#Cc1cc(OC2CCOCC2)cc(C(Nc2ccc(C(=N)N)cc2)C(=O)O)c1 (stereo unspecified),1900 nM,14.3 µM,2900 nM,4.2,3.4 µM,38 nM,4700 nM,–
CCOc1cc(C(Nc2ccc(C(=N)N)cc2)C(=O)O)ccc1OCc1ccccc1 (stereo unspecified),1000 nM,–,790 nM,–,8.8 µM,28 nM,85 nM,–
CCOc1cc(-c2cccnc2)cc(C(Nc2ccc(C(=N)N)cc2)C(=O)O)c1 (stereo unspecified),8000 nM,57.6 µM,2200 nM,4.9,11.8 µM,510 nM,10200 nM,–
C#Cc1cc(O[C@H]2CCOC2)cc(C(Nc2ccc(C(=N)N)cc2)C(=O)O)c1 (stereo partly specified),5400 nM,12.9 µM,2600 nM,3,4.3 µM,65 nM,9500 nM,–
CCc1cc(OC2CCOCC2)cc(C(Nc2ccc(C(=N)N)cc2)C(=O)O)c1 (stereo unspecified),4800 nM,15.6 µM,> 7500 nM,–,–,–,1600 nM,–
CCOc1cc(O[C@H]2CCOC2)cc(C(Nc2ccc(C(=N)N)cc2)C(=O)O)c1 (stereo partly specified),7300 nM,17.2 µM,2300 nM,–,–,–,8600 nM,half-life [14]: 1.4 h; Vd [15]: 0.5 L/kg; clearance [16]: 5.7 mL/min/kg
C#Cc1cc(O[C@@H]2CCOC2)cc(C(Nc2ccc(C(=N)N)cc2)C(=O)O)c1 (stereo partly specified),6600 nM,34 µM,15300 nM,3.7,9.1 µM,129 nM,8800 nM,–

# From ChEMBL document CHEMBL1141948, “Selective and orally bioavailable phenylglycine tissue factor/factor VIIa inhibitors” (Bioorg Med Chem Lett, 2005)
